Published values pooled from the literature.
Protocols differ between the studies behind these lines.
Organism: Aspergillus fumigatus
Read-out: microbial growth

C[C@@H]1[C@H](O)[C@@H](C)/C=C/C=C/C=C/C=C/C=C/C=C/C=C/[C@H](O[C@@H]2O[C@H](C)[C@@H](O)[C@H](N)[C@@H]2O)C[C@@H]2O[C@](O)(C[C@@H](O)C[C@@H](O)[C@H](O)CC[C@@H](O)C[C@@H](O)CC(=O)O[C@H]1C)C[C@H](O)[C@H]2C(=O)O — MIC (broth dilution; MF5668): 0.5 µg/mL
O=C1NN=C(N=Cc2ccc(O)c(O)c2)C1=NNn1c(-c2ccccc2)nc2ccccc2c1=O — MIC (broth dilution): 53.5 µM
C=CCCCCCCCCCCCC(O)CC(O)CO (stereo not shown) — IC50 (resazurin; ATCC204305): > 200 µg/mL
Clc1ccccc1C(c1ccccc1)(c1ccccc1)n1ccnc1 — inhibition zone (disc diffusion; 20000 µg/mL): 22 mm
OC(Cn1cncn1)(Cn1cncn1)c1ccc(F)cc1F — MIC (broth dilution; MF5668): > 128 µg/mL
CC1=NN(CNC(=O)c2ccccc2)C(=O)C1=NNn1c(-c2ccccc2)nc2ccccc2c1=O — MIC (broth dilution): 104 µM
CCCCCCCCCCCCCC(O)CC(O)CO (stereo not shown) — IC50 (resazurin; ATCC204305): > 200 µg/mL
C[C@@H]1[C@H](O)[C@@H](C)/C=C/C=C/C=C/C=C/C=C/C=C/C=C/[C@H](O[C@@H]2O[C@H](C)[C@@H](O)[C@H](N)[C@@H]2O)C[C@@H]2O[C@](O)(C[C@@H](O)C[C@@H](O)[C@H](O)CC[C@@H](O)C[C@@H](O)CC(=O)O[C@H]1C)C[C@H](O)[C@H]2C(=O)O — IC50 (ATCC204305): 860 nM
C#CCCCCCCCCCCCC(O)CC(O)CO (stereo not shown) — IC50 (resazurin; ATCC204305): > 200 µg/mL
CC1=NN(CNC(=O)c2ccccn2)C(=O)C1=NNn1c(-c2ccccc2)nc2ccccc2c1=O — MIC (broth dilution): 104 µM
